From ChEMBL document CHEMBL1759867, “Evaluation of dihydropyrimidin-(2H)-one analogues and rhodanine derivatives as tyrosinase inhibitors” (Bioorg Med Chem Lett, 2011)
Active and inactive are the calls of the source. The rule behind the calls is not given here.

Legend:
Tyrosinase = target: T1, Tyrosinase (Agaricus bisporus, UniProt O42713); test: Inhibition of diphenolase activity of mushroom tyrosinase preincubated with compound for 10 mins before addition of L-DOPA as substrate by spectrophotometric analysis
T1 sequence (O42713 whole entry): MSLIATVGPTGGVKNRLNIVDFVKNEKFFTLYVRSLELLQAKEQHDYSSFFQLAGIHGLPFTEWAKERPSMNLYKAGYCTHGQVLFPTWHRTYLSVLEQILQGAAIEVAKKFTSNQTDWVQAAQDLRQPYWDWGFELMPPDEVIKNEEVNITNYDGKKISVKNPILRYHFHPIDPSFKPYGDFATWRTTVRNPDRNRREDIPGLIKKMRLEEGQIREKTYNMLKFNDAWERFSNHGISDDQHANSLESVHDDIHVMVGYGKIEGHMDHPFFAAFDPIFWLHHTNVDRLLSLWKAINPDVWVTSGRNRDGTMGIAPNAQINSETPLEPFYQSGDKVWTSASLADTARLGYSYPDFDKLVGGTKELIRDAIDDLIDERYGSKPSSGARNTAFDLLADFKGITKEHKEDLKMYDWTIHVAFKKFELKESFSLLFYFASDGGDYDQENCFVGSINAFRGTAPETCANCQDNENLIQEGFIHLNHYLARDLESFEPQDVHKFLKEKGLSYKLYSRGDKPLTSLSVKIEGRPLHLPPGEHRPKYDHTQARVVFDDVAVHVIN
How it was run: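 Diphenolase activity of mushroom tyrosinase was measured with L-DOPA as substrate at 25 °C. IC50 was taken from logarithmic concentration–inhibition curves of at least eight points, as the mean of three experiments.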

[1] = target: T2, Tyrosinase (Agaricus bisporus) (UniProt O42713); test: Inhibition of diphenolase activity of mushroom tyrosinase at 50 mM preincubated with compound for 10 mins before addition of L-DOPA as substrate by spectrophotometric analysis
T2 sequence (whole entry): T1 sequence (O42713 whole entry)
How it was run: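 Mushroom tyrosinase diphenolase activity was measured on L-DOPA at 25 °C. Compounds were scored for activity at a single fixed concentration.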

| IC50 (Tyrosinase) | inhibition [1] | Compound |
| --- | --- | --- |
| 11.1 mM | – | COc1cc(/C=C2\SC(=S)NC2=O)ccc1O |
| 12.3 mM | – | CC(=O)C1=C(C)NC(=S)NC1c1ccc(O)cc1 (configuration not stated) |
| 0.56 mM | – | O=C1NC(=S)S/C1=C\c1ccc(OCCO)cc1 |
| – | inactive | COc1cc(C2NC(=O)NC(C)=C2C(C)=O)ccc1O (configuration not stated) |
| – | inactive | CCO/N=C(\C)C1=C(C)NC(=O)NC1CC (configuration not stated) |
| – | inactive | COc1ccc(C2NC(=O)NC(C)=C2C(C)=O)cc1 (configuration not stated) |
| – | inactive | CC(=O)C1=C(C)NC(=O)NC1c1ccc(O)cc1 (configuration not stated) |
| 20.1 mM | – | COc1cc(C2NC(=S)NC(C)=C2C(C)=O)ccc1O (configuration not stated) |
| 10.1 mM | – | O=C1NC(=S)S/C1=C\c1ccc(O)cc1 |
| 5.69 mM | – | O=C1NC(=S)S/C1=C\c1ccc(OCCO)c(OCCO)c1 |
| – | inactive | CCC1NC(=O)NC(C)=C1C(C)=O (configuration not stated) |
| – | inactive | CC(=O)C1=C(C)NC(=O)NC1c1ccccc1 (configuration not stated) |
| 10.7 mM | – | CCC1NC(=S)NC(C)=C1C(C)=O (configuration not stated) |
| – | inactive | CC(=O)C1=C(C)NC(=O)NC1c1ccccc1O (configuration not stated) |
| 16.2 mM | – | CC(=O)C1=C(C)NC(=S)NC1c1ccccc1O (configuration not stated) |
| 25.1 mM | – | COc1ccc(C2NC(=S)NC(C)=C2C(C)=O)cc1 (configuration not stated) |
| 9.55 mM | – | O=C1NC(=S)S/C1=C\c1ccccc1O |
